Results on 25 compounds are retold here after ChEMBL document CHEMBL4229449, “Synthesis and antimicrobial studies of hydrazone derivatives of 4-[3-(2,4-difluorophenyl)-4-formyl-1H-pyrazol-1-yl]benzoic acid and 4-[3-(3,4-difluorophenyl)-4-formyl-1H-pyrazol-1-yl]benzoic acid” (Bioorg Med Chem Lett, 2018).

In brackets after ≈: the same amount, converted by molar mass. Activity calls are given as the source filed them. No cut-off for these calls is given here.

One data set relates to Bacillus subtilis. Description: Antimicrobial activity against Bacillus subtilis by broth microdilution method. The data set is classed as functional. On the technique in general: Dilution methods test growth across graded concentrations, often in twofold steps.
The test system of another data set is Acinetobacter baumannii. The experiment in a line: Antimicrobial activity against Acinetobacter baumannii by broth microdilution method. The data set is classed as functional.
The subject of data set [1] is Staphylococcus aureus. Description: Antimicrobial activity against methicillin-resistant Staphylococcus aureus by broth microdilution method. The data set is classed as functional.
The test system of another data set is Pseudomonas aeruginosa. The experiment in a line: Antimicrobial activity against Pseudomonas aeruginosa by broth microdilution method. The data set is classed as functional, organism-based.
Data set [2] has as its system Staphylococcus aureus. Description: Antimicrobial activity against Staphylococcus aureus by broth microdilution method. The data set is classed as functional.
The next data set relates to Klebsiella aerogenes. Description: Antimicrobial activity against Enterobacter aerogenes by broth microdilution method. The data set is classed as functional, organism-based.
Data set [3] relates to HEK293. The experiment in a line: Cytotoxicity against human HEK293 cells assessed as reduction in cell viability at 25 to 50 ug/ml after 24 hrs by resazurin dye based method. The note with it: hek293, 24 h. Summed up:
(§1)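 HEK-293 human embryonic kidney cells were exposed to test compounds at 25 and 50 μg/mL and incubated for 24 h. Growth inhibition was read by resazurin assay and expressed as percent cell viability.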
(Resazurin is reduced to fluorescent resorufin, in cell work by metabolically active cells.)

The subject of data set [4] is Panel NCI-60 (60 carcinoma cell lines). Description: Cytotoxicity against human NCI60 cells assessed as reduction in cell viability at 10 uM after 24 hrs by resazurin dye based method.
Data set [5] deals with HEK293. The experiment in a line: Cytotoxicity against human HEK293 cells assessed as reduction in cell viability at 50 ug/ml after 24 hrs by resazurin dye based method. Conditions: hek293, 24 h. In short, it runs like this:
as §1

As for `O=C(O)c1ccc(N/N=C/c2cn(-c3ccc(C(=O)O)cc3)nc2-c2ccc(F)c(F)c2)cc1`, the MIC result in the data set with Bacillus subtilis, with Acinetobacter baumannii, in the data set with Staphylococcus aureus [1], in the data set with Pseudomonas aeruginosa, with Staphylococcus aureus [2] and in the data set on Klebsiella aerogenes was “inactive” throughout.

For the compound `O=C(O)c1ccc(-n2cc(/C=N/Nc3cc(F)ccc3F)c(-c3ccc(F)c(F)c3)n2)cc1`, the Activity entry with HEK293 [3] is reported as “Non-Toxic”; in data set [4], “Non-Toxic”; in the data set on HEK293 [5], 69%. Besides, the MIC with Bacillus subtilis came to 3.12 µg/mL (≈ 6.88 µM); in the data set with Acinetobacter baumannii, 6.25 µg/mL (≈ 13.8 µM). Further, the MIC entry in the data set with Staphylococcus aureus [1], with Pseudomonas aeruginosa, in the data set on Staphylococcus aureus [2] and in the data set on Klebsiella aerogenes was “inactive” in each case.

Regarding `CN1CCN(/N=C/c2cn(-c3ccc(C(=O)O)cc3)nc2-c2ccc(F)cc2F)CC1`, the MIC result in the data set with Bacillus subtilis, in the data set on Acinetobacter baumannii, in the data set on Staphylococcus aureus [1], with Pseudomonas aeruginosa, with Staphylococcus aureus [2] and with Klebsiella aerogenes was “inactive” throughout.

With `O=C(O)c1ccc(-n2cc(/C=N/Nc3cccc(F)c3)c(-c3ccc(F)cc3F)n2)cc1`, the figures for the Activity entry (with HEK293 [3]; in data set [4]; with HEK293 [5]) were “Non-Toxic”, “Non-Toxic” and greater than 80%, respectively. For the same compound, the MIC with Bacillus subtilis was 12.5 µg/mL (≈ 28.6 µM); with Acinetobacter baumannii it was 6.25 µg/mL (≈ 14.3 µM); in the data set on Staphylococcus aureus [1] it was 25 µg/mL (≈ 57.3 µM); against Staphylococcus aureus [2], 25 µg/mL (≈ 57.3 µM). The MIC result with Pseudomonas aeruginosa and in the data set on Klebsiella aerogenes was “inactive” in each case.

On to `O=C(O)c1ccc(-n2cc(/C=N/Nc3c(F)c(F)c(F)c(F)c3F)c(-c3ccc(F)cc3F)n2)cc1`, for which the MIC entry in the data set on Bacillus subtilis, with Acinetobacter baumannii, with Staphylococcus aureus [1], with Pseudomonas aeruginosa, with Staphylococcus aureus [2] and in the data set with Klebsiella aerogenes was “inactive” each time.

Regarding `O=C(O)c1ccc(-n2cc(/C=N/Nc3ccccc3)c(-c3ccc(F)cc3F)n2)cc1`, the figures for the Activity entry (with HEK293 [3]; in [4]; in the data set with HEK293 [5]) were “Non-Toxic”, “Non-Toxic” and greater than 80%, respectively. Moreover, the MIC with Bacillus subtilis, against Acinetobacter baumannii, in the data set with Staphylococcus aureus [1] and in the data set on Staphylococcus aureus [2] was 25 µg/mL (≈ 59.8 µM) in each case. Besides, the MIC entry with Pseudomonas aeruginosa and in the data set on Klebsiella aerogenes was “inactive” throughout.

For `O=C(O)c1ccc(-n2cc(/C=N/Nc3cc(F)ccc3F)c(-c3ccc(F)cc3F)n2)cc1`, the MIC worked out at 3.12 µg/mL (≈ 6.87 µM) with Bacillus subtilis, 12.5 µg/mL (≈ 27.5 µM) in the data set with Acinetobacter baumannii, 12.5 µg/mL (≈ 27.5 µM) against Staphylococcus aureus [1] and 12.5 µg/mL (≈ 27.5 µM) with Staphylococcus aureus [2]. Moreover, the MIC entry in the data set with Pseudomonas aeruginosa and in the data set with Klebsiella aerogenes was “inactive” each time.

`O=C(O)c1ccc(-n2cc(/C=N/Nc3cccc(C(=O)O)c3)c(-c3ccc(F)cc3F)n2)cc1`: the MIC entry with Bacillus subtilis, in the data set on Acinetobacter baumannii, in the data set on Staphylococcus aureus [1], with Pseudomonas aeruginosa, with Staphylococcus aureus [2] and with Klebsiella aerogenes was “inactive” each time.

In the case of `O=C(O)c1ccc(-n2cc(/C=N/Nc3c(F)c(F)cc(F)c3F)c(-c3ccc(F)c(F)c3)n2)cc1`, the minimal inhibitory concentration (MIC) against Bacillus subtilis came to 6.25 µg/mL (≈ 12.7 µM); in the data set on Staphylococcus aureus [1], 12.5 µg/mL (≈ 25.5 µM); with Staphylococcus aureus [2] it was 12.5 µg/mL (≈ 25.5 µM). Also, the MIC entry in the data set with Acinetobacter baumannii, in the data set with Pseudomonas aeruginosa and in the data set on Klebsiella aerogenes was “inactive” throughout.

For the compound `O=C(O)c1ccc(-n2cc(/C=N/Nc3ccc(Cl)cc3)c(-c3ccc(F)c(F)c3)n2)cc1`, the Activity result was “Non-Toxic” in the data set with HEK293 [3], “Non-Toxic” in data set [4] and greater than 80% in the data set on HEK293 [5]. Also, the MIC in the data set with Bacillus subtilis amounted to 6.25 µg/mL (≈ 13.8 µM); in the data set on Acinetobacter baumannii, 1.56 µg/mL (≈ 3.44 µM); with Staphylococcus aureus [1] it was 6.25 µg/mL (≈ 13.8 µM); in the data set with Staphylococcus aureus [2], 6.25 µg/mL (≈ 13.8 µM). Also, the MIC result in the data set with Pseudomonas aeruginosa and in the data set on Klebsiella aerogenes was “inactive” each time.

For `O=C(O)c1ccc(-n2cc(/C=N/Nc3c(F)c(F)cc(F)c3F)c(-c3ccc(F)cc3F)n2)cc1`, the MIC result with Bacillus subtilis, in the data set on Acinetobacter baumannii, in the data set on Staphylococcus aureus [1], in the data set on Pseudomonas aeruginosa, in the data set on Staphylococcus aureus [2] and in the data set on Klebsiella aerogenes was “inactive” each time.

In turn, `O=C(O)c1cn(C2CC2)c2cc(N3CCNCC3)c(F)cc2c1=O` [CIPROFLOXACIN] returned an MIC in the data set with Bacillus subtilis of 1.56 µg/mL (≈ 4.71 µM).

`O=C(O)c1ccc(-n2cc(/C=N/Nc3ccc(F)cc3)c(-c3ccc(F)c(F)c3)n2)cc1`: the values for the Activity result (with HEK293 [3]; in data set [4]; in the data set on HEK293 [5]) were “Non-Toxic”, “Non-Toxic” and greater than 80%, respectively. Further, the MIC in the data set on Bacillus subtilis is 25 µg/mL (≈ 57.3 µM); against Acinetobacter baumannii, 6.25 µg/mL (≈ 14.3 µM); against Staphylococcus aureus [1], 25 µg/mL (≈ 57.3 µM); with Staphylococcus aureus [2], 25 µg/mL (≈ 57.3 µM). Further, the MIC result in the data set with Pseudomonas aeruginosa and with Klebsiella aerogenes was “inactive” in each case.

Consider `O=C(O)c1ccc(-n2cc(/C=N/Nc3ccccc3)c(-c3ccc(F)c(F)c3)n2)cc1`, for which the Activity entry in the data set with HEK293 [3] is “Non-Toxic”; in data set [4], “Non-Toxic”; with HEK293 [5] it was greater than 80%. Further, the MIC came out at 25 µg/mL (≈ 59.8 µM) in the data set on Bacillus subtilis, 6.25 µg/mL (≈ 14.9 µM) against Acinetobacter baumannii, 25 µg/mL (≈ 59.8 µM) in the data set on Staphylococcus aureus [1] and 25 µg/mL (≈ 59.8 µM) against Staphylococcus aureus [2]. Moreover, the MIC result in the data set with Pseudomonas aeruginosa and in the data set on Klebsiella aerogenes was “inactive” throughout.

Regarding COLISTIN, the MIC is 12.5 µg/mL against Acinetobacter baumannii, 0.78 µg/mL against Pseudomonas aeruginosa and 0.39 µg/mL against Klebsiella aerogenes.

For `O=C(O)c1ccc(-n2cc(/C=N/Nc3ccccc3F)c(-c3ccc(F)c(F)c3)n2)cc1`, the Activity entry in the data set on HEK293 [3] is “Non-Toxic”; in data set [4], “Non-Toxic”; with HEK293 [5], greater than 80%. Besides, the MIC was 12.5 µg/mL (≈ 28.6 µM) against Bacillus subtilis, 6.25 µg/mL (≈ 14.3 µM) with Acinetobacter baumannii, 12.5 µg/mL (≈ 28.6 µM) in the data set with Staphylococcus aureus [1] and 12.5 µg/mL (≈ 28.6 µM) in the data set with Staphylococcus aureus [2]. For the same compound, the MIC result in the data set on Pseudomonas aeruginosa and in the data set on Klebsiella aerogenes was “inactive” each time.

With `O=C(O)c1ccc(-n2cc(/C=N/Nc3ccccc3F)c(-c3ccc(F)cc3F)n2)cc1`, the Activity entry in the data set on HEK293 [3] is “Non-Toxic”; in data set [4], “Non-Toxic”; in the data set on HEK293 [5] it was greater than 80%. The MIC against Bacillus subtilis stood at 12.5 µg/mL (≈ 28.6 µM); against Acinetobacter baumannii, 12.5 µg/mL (≈ 28.6 µM); with Staphylococcus aureus [1], 25 µg/mL (≈ 57.3 µM); against Staphylococcus aureus [2], 25 µg/mL (≈ 57.3 µM). The MIC result in the data set with Pseudomonas aeruginosa and in the data set on Klebsiella aerogenes was “inactive” each time.

Take `O=C(O)c1ccc(-n2cc(/C=N/Nc3ccc(F)cc3)c(-c3ccc(F)cc3F)n2)cc1`: the MIC came to 6.25 µg/mL (≈ 14.3 µM) with Bacillus subtilis, 6.25 µg/mL (≈ 14.3 µM) with Acinetobacter baumannii, 25 µg/mL (≈ 57.3 µM) in the data set on Staphylococcus aureus [1] and 25 µg/mL (≈ 57.3 µM) with Staphylococcus aureus [2]. In addition, the MIC entry in the data set on Pseudomonas aeruginosa and with Klebsiella aerogenes was “inactive” each time.

On to `O=C(O)c1ccc(N/N=C/c2cn(-c3ccc(C(=O)O)cc3)nc2-c2ccc(F)cc2F)cc1`, for which the MIC entry in the data set on Bacillus subtilis, with Acinetobacter baumannii, in the data set with Staphylococcus aureus [1], with Pseudomonas aeruginosa, in the data set on Staphylococcus aureus [2] and in the data set on Klebsiella aerogenes was “inactive” in each case.

Consider `CN1CCN(/N=C/c2cn(-c3ccc(C(=O)O)cc3)nc2-c2ccc(F)c(F)c2)CC1`, for which the MIC result with Bacillus subtilis, in the data set on Acinetobacter baumannii, with Staphylococcus aureus [1], in the data set on Pseudomonas aeruginosa, in the data set on Staphylococcus aureus [2] and with Klebsiella aerogenes was “inactive” each time.

For the compound `O=C(O)c1ccc(-n2cc(/C=N/Nc3ccc([N+](=O)[O-])cc3)c(-c3ccc(F)cc3F)n2)cc1`, the MIC result in the data set on Bacillus subtilis, in the data set on Acinetobacter baumannii, with Staphylococcus aureus [1], in the data set on Pseudomonas aeruginosa, in the data set on Staphylococcus aureus [2] and with Klebsiella aerogenes was “inactive” each time.

For `O=C(O)c1ccc(-n2cc(/C=N/N3CCCCC3)c(-c3ccc(F)cc3F)n2)cc1`, the MIC result in the data set with Bacillus subtilis, in the data set on Acinetobacter baumannii, in the data set with Staphylococcus aureus [1], in the data set with Pseudomonas aeruginosa, in the data set with Staphylococcus aureus [2] and with Klebsiella aerogenes was “inactive” in each case.

For the compound `CN[C@H](CC(C)C)C(=O)N[C@H]1C(=O)N[C@@H](CC(N)=O)C(=O)N[C@H]2C(=O)N[C@H]3C(=O)N[C@H](C(=O)N[C@H](C(=O)O)c4cc(O)cc(O)c4-c4cc3ccc4O)[C@H](O)c3ccc(c(Cl)c3)Oc3cc2cc(c3O[C@@H]2O[C@H](CO)[C@@H](O)[C@H](O)[C@H]2O[C@H]2C[C@](C)(N)[C@H](O)[C@H](C)O2)Oc2ccc(cc2Cl)[C@H]1O` [VANCOMYCIN], the values for the MIC in the data set on Staphylococcus aureus [1] and in the data set on Staphylococcus aureus [2] were 12.5 µg/mL (≈ 8.63 µM) and 6.25 µg/mL (≈ 4.31 µM), respectively.

Consider `O=C(O)c1ccc(-n2cc(/C=N/Nc3cccc(F)c3)c(-c3ccc(F)c(F)c3)n2)cc1`, for which the figures for the Activity entry (in the data set with HEK293 [3]; in data set [4]; in the data set with HEK293 [5]) were “Non-Toxic”, “Non-Toxic” and greater than 80%, respectively. For the same compound, the MIC against Bacillus subtilis turned out to be 12.5 µg/mL (≈ 28.6 µM); against Acinetobacter baumannii it was 6.25 µg/mL (≈ 14.3 µM); against Staphylococcus aureus [1], 12.5 µg/mL (≈ 28.6 µM); with Staphylococcus aureus [2] it was 12.5 µg/mL (≈ 28.6 µM). Besides, the MIC result with Pseudomonas aeruginosa and with Klebsiella aerogenes was “inactive” throughout.

Regarding `O=C(O)c1ccc(-n2cc(/C=N/Nc3ccc([N+](=O)[O-])cc3)c(-c3ccc(F)c(F)c3)n2)cc1`, the MIC result in the data set on Bacillus subtilis, with Acinetobacter baumannii, with Staphylococcus aureus [1], with Pseudomonas aeruginosa, with Staphylococcus aureus [2] and in the data set with Klebsiella aerogenes was “inactive” in each case.

Broadly, the MIC is the least concentration at which growth counts as inhibited.
